In ChEMBL document CHEMBL1671716, “Antimicrobial susceptibility patterns for recent clinical isolates of anaerobic bacteria in South Korea” (2010):
In brackets after ≈: the same amount, converted by molar mass.

Columns and labels:
[1] = system: Bacteroides caccae; assay: Antimicrobial activity against Bacteroides caccae after 48 hrs by agar dilution method; type: functional
In short: (§1)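 MICs on clinical anaerobe isolates by the CLSI agar dilution method. Inoculum of 10^5 CFU applied with a Steers replicator. Plates incubated 48 h at 37°C in an anaerobic chamber.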

[2] = system: Parabacteroides distasonis; assay: Antimicrobial activity against Bacteroides distasonis after 48 hrs by agar dilution method; type: functional; in short: as §1
[3] = system: Bacteroides ovatus; assay: Antimicrobial activity against Bacteroides ovatus after 48 hrs by agar dilution method; type: functional; in short: as §1
[4] = system: Bacteroides fragilis; assay: Antimicrobial activity against Bacteroides fragilis assessed as percent resistant isolates after 48 hrs by agar dilution method; type: functional
In short: (§2)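 CLSI agar dilution on recent Korean clinical anaerobe isolates. Inoculum 10^5 CFU per spot by replicator. Plates incubated in an anaerobic chamber at 37°C for 48 h. For piperacillin plus tazobactam, tazobactam was held constant at 4 μg/ml. Resistance and susceptibility rates derived from MICs.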

[5] = system: Bacteroides thetaiotaomicron; assay: Antimicrobial activity against Bacteroides thetaiotaomicron assessed as percent susceptible isolates after 48 hrs by agar dilution method; type: functional
[6] = system: Bacteroides thetaiotaomicron; assay: Antimicrobial activity against Bacteroides thetaiotaomicron assessed as percent resistant isolates after 48 hrs by agar dilution method; type: functional; in short: as §2
[7] = system: Bacteroides caccae; assay: Antimicrobial activity against Bacteroides caccae assessed as percent susceptible isolates after 48 hrs by agar dilution method; type: functional
[8] = system: Phocaeicola vulgatus; assay: Antimicrobial activity against Bacteroides vulgatus assessed as percent susceptible isolates after 48 hrs by agar dilution method; type: functional
[9] = system: Bacteroides ovatus; assay: Antimicrobial activity against Bacteroides ovatus assessed as percent resistant isolates after 48 hrs by agar dilution method; type: functional; in short: as §2
[10] = system: Prevotella intermedia; assay: Antimicrobial activity against Prevotella intermedia after 48 hrs by agar dilution method; type: functional
In short: (§3)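 CLSI agar dilution (M11-A7); inoculum 10^5 CFU applied by replicator; plates incubated anaerobically 48 h at 37°C. For piperacillin-tazobactam, tazobactam held constant at 4 μg/ml.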

[11] = system: Prevotella intermedia; assay: Antimicrobial activity against Prevotella intermedia assessed as percent susceptible isolates after 48 hrs by agar dilution method; type: functional; in short: as §3
[12] = system: Prevotella bivia; assay: Antimicrobial activity against Prevotella bivia assessed as percent susceptible isolates after 48 hrs by agar dilution method; type: functional; in short: as §3
[13] = system: Prevotella bivia; assay: Antimicrobial activity against Prevotella bivia assessed as percent resistant isolates after 48 hrs by agar dilution method; type: functional; in short: as §2
[14] = system: Prevotella buccae; assay: Antimicrobial activity against Prevotella buccae assessed as percent susceptible isolates after 48 hrs by agar dilution method; type: functional, Segatella buccae; in short: as §3
[15] = system: Hoylesella oralis; assay: Antimicrobial activity against Prevotella oralis assessed as percent susceptible isolates after 48 hrs by agar dilution method; type: functional
In short: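 CLSI agar dilution MIC testing of clinical isolates. 10^5 CFU spotted by replicator, plates incubated 48 h at 37°C in an anaerobic chamber. Susceptibility rates derived from the MICs.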

[16] = system: Hoylesella oralis; assay: Antimicrobial activity against Prevotella oralis assessed as percent resistant isolates after 48 hrs by agar dilution method; type: functional; in short: as §2
[17] = system: Peptostreptococcus anaerobius; assay: Antimicrobial activity against Peptostreptococcus anaerobius after 48 hrs by agar dilution method; type: functional; in short: as §3
[18] = system: Parvimonas micra; assay: Antimicrobial activity against Peptostreptococcus micros after 48 hrs by agar dilution method; type: functional; in short: as §3
[19] = system: Peptostreptococcus anaerobius; assay: Antimicrobial activity against Peptostreptococcus anaerobius assessed as percent susceptible isolates after 48 hrs by agar dilution method; type: functional; in short: as §2
[20] = system: Parvimonas micra; assay: Antimicrobial activity against Peptostreptococcus micros assessed as percent susceptible isolates after 48 hrs by agar dilution method; type: functional; in short: as §2
[21] = system: Anaerococcus prevotii; assay: Antimicrobial activity against Anaerococcus prevotii after 48 hrs by agar dilution method; type: functional; in short: as §1
[22] = system: Anaerococcus prevotii; assay: Antimicrobial activity against Anaerococcus prevotii assessed as percent resistant isolates after 48 hrs by agar dilution method; type: functional; in short: as §2
[23] = system: Peptoniphilus asaccharolyticus; assay: Antimicrobial activity against Peptoniphilus asaccharolyticus after 48 hrs by agar dilution method; type: functional; in short: as §3
[24] = system: Finegoldia magna; assay: Antimicrobial activity against Finegoldia magna after 48 hrs by agar dilution method; type: functional; in short: as §3
[25] = system: Schaalia odontolytica; assay: Antimicrobial activity against Actinomyces odontolyticus assessed as percent resistant isolates after 48 hrs by agar dilution method; type: functional; in short: as §2
[26] = system: Actinomyces israelii; assay: Antimicrobial activity against Actinomyces israelii after 48 hrs by agar dilution method; type: functional; in short: as §1
[27] = system: Actinomyces israelii; assay: Antimicrobial activity against Actinomyces israelii assessed as percent susceptible isolates after 48 hrs by agar dilution method; type: functional
[28] = system: Actinomyces israelii; assay: Antimicrobial activity against Actinomyces israelii assessed as percent resistant isolates after 48 hrs by agar dilution method; type: functional; in short: as §2
[29] = system: Schaalia meyeri; assay: Antimicrobial activity against Actinomyces meyeri assessed as percent susceptible isolates after 48 hrs by agar dilution method; type: functional
[30] = system: Schaalia meyeri; assay: Antimicrobial activity against Actinomyces meyeri assessed as percent resistant isolates after 48 hrs by agar dilution method; type: functional; in short: as §2
[31] = system: Actinomyces naeslundii; assay: Antimicrobial activity against Actinomyces naeslundii assessed as percent susceptible isolates after 48 hrs by agar dilution method; type: functional
[32] = system: Bifidobacterium adolescentis; assay: Antimicrobial activity against Bifidobacterium adolescentis assessed as percent susceptible isolates after 48 hrs by agar dilution method; type: functional
[33] = system: Bifidobacterium adolescentis; assay: Antimicrobial activity against Bifidobacterium adolescentis assessed as percent resistant isolates after 48 hrs by agar dilution method; type: functional; in short: as §2
[34] = system: Bifidobacterium sp.; assay: Antimicrobial activity against Bifidobacterium sp. after 48 hrs by agar dilution method; type: functional; in short: as §1
[35] = system: Bifidobacterium sp.; assay: Antimicrobial activity against Bifidobacterium sp. assessed as percent susceptible isolates after 48 hrs by agar dilution method; type: functional; in short: as §3
[36] = system: Bifidobacterium sp.; assay: Antimicrobial activity against Bifidobacterium sp. assessed as percent resistant isolates after 48 hrs by agar dilution method; type: functional; in short: as §2
[37] = system: Eggerthella lenta; assay: Antimicrobial activity against Eubacterium lentum after 48 hrs by agar dilution method; type: functional; in short: as §3
[38] = system: Eggerthella lenta; assay: Antimicrobial activity against Eubacterium lentum assessed as percent susceptible isolates after 48 hrs by agar dilution method; type: functional; in short: as §3
[39] = system: Eubacterium sp.; assay: Antimicrobial activity against Eubacterium sp. after 48 hrs by agar dilution method; type: functional; in short: as §3
[40] = system: Eubacterium sp.; assay: Antimicrobial activity against Eubacterium sp. assessed as percent resistant isolates after 48 hrs by agar dilution method; type: functional; in short: as §2

Compound `COc1c(N2C[C@@H]3CCCN[C@@H]3C2)c(F)cc2c(=O)c(C(=O)O)cn(C3CC3)c12` [MOXIFLOXACIN] has an MIC50 [1] of 2 µg/mL (≈ 4.98 µM), an MIC90 [1] of 16 µg/mL (≈ 39.9 µM) and an MIC50 [2] of 2 µg/mL (≈ 4.98 µM). It also gave an MIC90 [2] of 16 µg/mL (≈ 39.9 µM), an MIC50 [3] of 2 µg/mL (≈ 4.98 µM) and an MIC90 [3] of 16 µg/mL (≈ 39.9 µM). The Activity [4] was 11%, the Activity [5] was 72% and the Activity [6] was 18%. It also gave an Activity [7] of 72%, an Activity [8] of 72% and an Activity [9] of 18%. For the same compound, the MIC [10] was 0.5 µg/mL (≈ 1.25 µM), the MIC50 [10] was 0.5 µg/mL (≈ 1.25 µM) and the MIC90 [10] was 0.5 µg/mL (≈ 1.25 µM). It also gave an Activity [11] of 100%, an Activity [12] of 56% and an Activity [13] of 11%. The Activity [14] was 56%, the Activity [15] was 56% and the Activity [16] was 11%. For the same compound, the MIC50 [17] was 0.125 µg/mL (≈ 0.311 µM), the MIC90 [17] was 0.25 µg/mL (≈ 0.623 µM) and the MIC50 [18] was 0.125 µg/mL (≈ 0.311 µM). The MIC90 [18] was 0.25 µg/mL (≈ 0.623 µM), the Activity [19] was 92% and the Activity [20] was 8%. The MIC50 [21] was 0.25 µg/mL (≈ 0.623 µM), the MIC90 [21] was 8 µg/mL (≈ 19.9 µM) and the Activity [22] was 13%. For the same compound, the MIC50 [23] was 0.25 µg/mL (≈ 0.623 µM), the MIC90 [23] was 2 µg/mL (≈ 4.98 µM) and the MIC50 [24] was 0.5 µg/mL (≈ 1.25 µM). For the same compound, the MIC90 [24] was 8 µg/mL (≈ 19.9 µM), the Activity [25] was 0% and the MIC50 [26] was 1 µg/mL (≈ 2.49 µM). It also gave an MIC90 [26] of 2 µg/mL (≈ 4.98 µM), an Activity [27] of 92% and an Activity [28] of 0%. It also gave an Activity [29] of 92%, an Activity [30] of 0% and an Activity [31] of 92%. It also gave an Activity [32] of 92%, an Activity [33] of 15% and an MIC50 [34] of 1 µg/mL (≈ 2.49 µM). For the same compound, the MIC90 [34] was 2 µg/mL (≈ 4.98 µM), the Activity [35] was 92% and the Activity [36] was 0%. For the same compound, the MIC50 [37] was 1 µg/mL (≈ 2.49 µM), the MIC90 [37] was 2 µg/mL (≈ 4.98 µM) and the Activity [38] was 92%. It also gave an MIC50 [39] of 1 µg/mL (≈ 2.49 µM), an MIC90 [39] of 2 µg/mL (≈ 4.98 µM) and an Activity [40] of 0%.
